The source of these data is ChEMBL document CHEMBL2401635, “Synthesis and biological properties of novel brefeldin A analogues” (J Med Chem, 2013).

The nature of data set [1]: Cytostatic activity against human NCI60 cells by SRB assay. The data set is classed as functional. Particulars: for CC50: read-out: LC50 (the source's name). In a few lines:
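NCI screen: single 10 μM dose first; active compounds then run at five concentrations on the same cell panel to give GI50, TGI and LC50, reported as averages over all cell lines; mean of two 5-dose tests, or one test where noted.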

Data set [2] can be described thus: Toxicity in ip dosed mouse. In kind it is organism-based. Particulars: in vivo.
A short description of data set [3]: Cytotoxicity against human HeLa R19 cells assessed as reduction of cell viability at 0.5 to 50 uM by MTS assay. In kind it is cell-based. As to conditions: hela r19, 50 µM. (In general: Tetrazolium assays rely on reduction of a dye to a coloured formazan, in cell work by metabolically active cells.)
The test system of data set [4] is Coxsackievirus B3. Kind of data set: Antiviral activity against Coxsackievirus B3 infected in human HeLa R19 cells assessed as inhibition of viral replication at 0.5 uM after 7 hrs by luciferase reporter gene assay. The data set is classed as functional, organism-based. In a few lines:
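HeLa R19 subconfluent monolayers infected 30 min at 37 °C with Renilla luciferase-expressing CVB3 (RLuc-CVB3), MOI 0.1 CCID50; inoculum replaced by medium with compound (0.5, 5 or 50 μM final; 5 mM DMSO stock) or matched DMSO control. After 7 h, cells lysed and Renilla luciferase read as replication measure; triplicates normalized to mean of same-DMSO-dilution controls.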
A general note: Reporter assays use an easily measured gene product as a stand-in for the process of interest.

Data set [5] deals with Coxsackievirus B3. Nature of the data set: Antiviral activity against Coxsackievirus B3 infected in human HeLa R19 cells assessed as inhibition of viral replication at 5 to 50 uM after 7 hrs by luciferase reporter gene assay. In kind it is functional, organism-based. In short, it runs like this:
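HeLa R19 subconfluent monolayers infected 30 min at 37 °C with Renilla luciferase-expressing CVB3, MOI 0.1 CCID50; virus replaced by medium with 0.5, 5 or 50 μM compound (5 mM DMSO stock) or matching DMSO. After 7 h, lysed and Renilla luciferase read; triplicates normalized to same-DMSO-dilution controls, shown as means ± SEM on log scale.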

Data set [6] deals with HeLa. Nature of the data set: Induction of golgi apparatus disassembly in human HeLa cells at 5 uM incubated for 60 mins followed by compound washout measured after 2 hrs by confocal microscopic analysis. The data set is classed as functional, cell-based. In a few lines:
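Reassembly: HeLa cells given 5 μM final compound for 60 min at 37 °C, drug removed, then 2 h further in drug-free medium; fixed, anti-GM130 immunolabeled (paraformaldehyde fixation, Triton permeabilization, BSA block, Alexa 546 secondary) and examined by confocal microscopy; untreated medium controls.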

In data set [7] the test system is HeLa. Nature of the data set: Induction of golgi apparatus disassembly in human HeLa cells at 5 uM after 30 to 60 mins by confocal microscopic analysis. The data set is classed as functional, cell-based. In short, it runs like this:
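HeLa cells in DMEM, 10% FBS, penicillin/streptomycin, 2 mM L-glutamine, exposed to 5 μM final compound at 37 °C for 30 or 60 min; fixed 4% paraformaldehyde 20 min, NH4Cl quench, 0.5% Triton X-100 permeabilization, 5% BSA block, anti-GM130 (cis Golgi) with Alexa 546 secondary; confocal imaging.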

Data set [8] has as its system Arabidopsis thaliana. Kind of data set: Induction of morphological changes of golgi apparatus in Arabidopsis thaliana root cells expressing ST-YFP/VHAa1-RFP at 90 uM after 30 mins by confocal laser scanning microscopic analysis. The data set is classed as functional. In a few lines:
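Arabidopsis thaliana stably expressing VHAa1-RFP/N-ST-YFP grown from surface-sterilized seed on half-strength MS, 1% sucrose, 22 °C, 16 h days; roots treated 30 min with 90 μM compound (DMSO solution) in half MS medium, untreated controls; imaged by CLSM with 63× water-immersion objective.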

In data set [9] the test system is Nicotiana tabacum. Nature of the data set: Induction of morphological changes of golgi apparatus in tobacco mesophyll protoplast expressing Man1-RFP at 90 uM after 30 mins by confocal laser scanning microscopic analysis. In kind it is functional. In short, it runs like this: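 Nicotiana tabacum cv. Petit Havana mesophyll protoplasts transiently expressing cis-Golgi marker Man1-RFP, treated 30 min with 90 μM compound (dissolved in DMSO) in half MS medium, untreated controls; observed by CLSM with 63× water-immersion objective.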

The source made the active and inactive calls. No cut-off for these calls is given here.

With `O=C1/C=C/[C@@H](O)[C@@H]2C[C@@H](O)C[C@H]2/C=C/CCC[C@H](C(F)(F)F)O1`, in data set [1], the GI50 (in general, the concentration at which growth is held to half of that of the control) was found to be 0.321 µM; the TGI (usually the concentration at which net growth stops) was 5.49 µM; the CC50 stood at 48.2 µM.
With `C=C[C@@H]1CCC/C=C/[C@@H]2C[C@H](O)C[C@H]2[C@H](O)/C=C/C(=O)O1`, in data set [1], the GI50 came out at 0.631 µM, total growth inhibition (TGI) required 17.8 µM and the CC50 stood at 66.3 µM.
In the case of `C[C@H]1CCC/C=C/[C@@H]2C[C@H](O)C[C@H]2[C@H](O)/C=C/C(=O)O1` [BREFELDIN A], in data set [2], the LD50 (in general, the dose expected to kill half of the subjects tested) was above 200 mg/kg. Besides, in data set [3], the Activity entry was “Non-toxic”. The inhibition entry in data set [4] and in data set [5] was “Active” throughout. Moreover, the result in [6] was inactive. In addition, the result in data set [7], in data set [8] and in data set [9] was Active. It took 0.0206 µM to inhibit growth in [1] by half (GI50). In [1], net growth stopped (TGI) at 3.48 µM. Besides, the CC50 in data set [1] came to 52.6 µM.
As to `O=C1/C=C/[C@@H](O)[C@@H]2C[C@@H](O)C[C@H]2/C=C/CCC[C@H](CCc2cccc3ccccc23)O1`, the Activity entry in data set [3] was “Non-toxic”. The inhibition result in data set [5] is “Active”. For the same compound, the result in data set [6] was inactive. Further, in data set [1], it took 0.0739 µM to inhibit growth by half (GI50), the TGI came out at 2.28 µM and the CC50 was 25.1 µM.
`CC(=O)Nc1ccc(CC[C@H]2CCC/C=C/[C@@H]3C[C@H](O)C[C@H]3[C@H](O)/C=C/C(=O)O2)cc1`: the Activity entry in data set [3] is “Non-toxic”. Besides, the inhibition entry in [5] was “Active”. Also, in [1], it took 0.152 µM to inhibit growth by half (GI50), total growth inhibition (TGI) required 5.7 µM and the CC50 stood at 51.6 µM. Moreover, in data set [9], the result was Active.
As to `O=C1/C=C/[C@@H](O)[C@@H]2C[C@@H](O)C[C@H]2/C=C/CCC[C@H](CCO)O1`, the Activity result in data set [3] was “Non-toxic”. Also, the inhibition result in [5] was “Active”. Further, in data set [1], the GI50 turned out to be 0.178 µM, total growth inhibition (TGI) required 7.69 µM and the CC50 amounted to 47.6 µM.
For the compound `O=C1/C=C/[C@@H](O)[C@@H]2C[C@@H](O)C[C@H]2/C=C/CCC[C@H](CCc2ccc(F)cc2)O1`, in data set [3], the Activity result was “Non-toxic”. Also, the inhibition result in data set [5] was “Active”.
Turning to `C=C[C@H]1CCC/C=C/[C@@H]2C[C@H](O)C[C@H]2[C@H](O)/C=C/C(=O)O1`, in data set [3], the Activity result is “Non-toxic”. For the same compound, the inhibition entry in data set [5] was “Active”. For the same compound, the result in [7] was Active. Besides, in data set [8], the outcome was Active. In data set [1], growth was halved (GI50) at 0.0319 µM, net growth stopped (TGI) at 4.91 µM and the CC50 worked out at 39 µM.
For the compound `COCC[C@H]1CCC/C=C/[C@@H]2C[C@H](O)C[C@H]2[C@H](O)/C=C/C(=O)O1`, the Activity result in data set [3] is given as “Non-toxic”. The inhibition entry in data set [5] is “Active”. Moreover, in [1], the GI50 was determined as 0.0902 µM, the TGI came to 5.78 µM and the CC50 came out at 42.3 µM.
Consider `O=C1/C=C/[C@@H](O)[C@@H]2C[C@@H](O)C[C@H]2/C=C/CCC[C@H](CCc2ccc(C(F)(F)F)cc2)O1`, for which the Activity entry in data set [3] is “Non-toxic”. The inhibition entry in data set [4] is “Active”. Further, the inhibition entry in [5] was “Active”. In data set [6], the outcome was inactive. Besides, the outcome in data set [7] was Active. For the same compound, in [1], the GI50 came to 0.212 µM, the TGI is 5.97 µM and the CC50 worked out at 66.2 µM. Moreover, in data set [9], the result was Active.
`O=C1/C=C/[C@@H](O)[C@@H]2C[C@@H](O)C[C@H]2/C=C/CCC[C@H](CO)O1`: in data set [1], the GI50 came out at 2.57 µM, the TGI turned out to be 38 µM and the CC50 stood at 85.1 µM.
For `O=C1/C=C/[C@@H](O)[C@@H]2C[C@@H](O)C[C@H]2/C=C/CCC[C@H](CCc2ccccc2)O1`, in [3], the Activity entry is reported as “Non-toxic”. Moreover, in data set [5], the inhibition entry is “Active”. Besides, the outcome in data set [6] was inactive. For the same compound, in [1], halving of growth (GI50) required 0.0299 µM, the TGI was 2.04 µM and the CC50 amounted to 40 µM. Also, the result in data set [9] was Active.
As to `O=C1/C=C/[C@@H](O)[C@@H]2C[C@@H](O)C[C@H]2/C=C/CCCCO1`, in data set [1], it took 0.631 µM to inhibit growth by half (GI50), the TGI came to 20.9 µM and the CC50 amounted to 69.2 µM.
Taken in the same sequence, the figures for `Nc1ccc(CC[C@H]2CCC/C=C/[C@@H]3C[C@H](O)C[C@H]3[C@H](O)/C=C/C(=O)O2)cc1` were 0.0343 µM, 2.68 µM and 56.3 µM.
With `CC(=O)[C@H]1CCC/C=C/[C@@H]2C[C@H](O)C[C@H]2[C@H](O)/C=C/C(=O)O1`, the Activity result in data set [3] was “Non-toxic”. Moreover, in data set [5], the inhibition result was “Active”. In addition, in data set [1], it took 0.594 µM to inhibit growth by half (GI50), the TGI stood at 13.3 µM and the CC50 was 61.7 µM.
Take `O=C1/C=C/[C@@H](O)[C@@H]2C[C@@H](O)C[C@H]2/C=C/CCC[C@H](CCc2ccc3cccnc3c2)O1`: in [1], the GI50 came to 0.262 µM, total growth inhibition (TGI) required 7.61 µM and the CC50 worked out at 63.9 µM. Besides, the outcome in data set [9] was Active.
Regarding `O=C1/C=C/[C@@H](O)[C@@H]2C[C@@H](O)C[C@H]2/C=C/CCC[C@H](CCOCc2ccccc2)O1`, the Activity result in data set [3] is recorded as “Non-toxic”. Besides, the inhibition entry in data set [5] was “Active”. In addition, in data set [1], halving of growth (GI50) required 0.0809 µM, net growth stopped (TGI) at 5.05 µM and the CC50 is 35.5 µM.
`CC[C@H]1CCC/C=C/[C@@H]2C[C@H](O)C[C@H]2[C@H](O)/C=C/C(=O)O1`: the outcome in data set [8] was Active. Besides, in data set [1], it took 0.0446 µM to inhibit growth by half (GI50), the TGI is 5.82 µM and the CC50 turned out to be 35.8 µM.
